molecular target: T1, Ribonucleoside-diphosphate reductase RR1 (Homo sapiens) (UniProt P23921+Q7LG56+P31350); test: Inactivation of human ribonucleotide reductase by the compound (5 uM) at rate constant K inact.; format: protein-complex assay; details: not given
Method in brief: (§1)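 The ATP contributed about 3 μM iron, keeping inhibitors iron-complexed. Reactions ran ±5 μM inhibitor unless otherwise indicated. kinact (per hour, net over the control) and v0 came from iterative nonlinear least-squares fits of decelerating time courses.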

| Compound | kinact [h⁻¹] |
| --- | --- |
| C/C(=N\N=C(/S)N/N=C(\S)Nc1ccncc1)c1ccccn1 | 0 |
| COc1ccc(Cl)cc1/N=C(\S)N/N=C(\S)N/N=C(\C)c1ccccn1 | 1 |
| C/C(=N\N=C(/S)N/N=C(\S)NC12CC3CC(CC(C3)C1)C2)c1ccccn1 | 0 |
| C/C(=N\N=C(/S)N/N=C(\S)NCCCN1CCOCC1)c1ccccn1 | 0 |

Continued, values first:

| kinact [h⁻¹] | Compound |
| --- | --- |
| 2 | C/C(=N\N=C(/S)NNC(=S)NC(=O)c1ccccc1)c1ccccn1 |
| 1 | C/C(=N\N=C(/S)N/N=C(\S)Nc1ccccc1C)c1ccccn1 |
| 0 | C/C(=N\N=C(/S)N/N=C(\S)Nc1cccnc1)c1ccccn1 |
| 0 | C/C(=N\N=C(/S)N/N=C(\S)Nc1cccc(C)c1)c1ccccn1 |

molecular target: T1, Ribonucleoside-diphosphate reductase RR1 (Homo sapiens); test: Apparent enzyme activity measured as the ratio of HSV-1 and human enzyme inhibition induces; format: functional; details: Human alphaherpesvirus 1
Method in brief: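 Apparent selectivity is the ratio of HSV-1 to human inhibition indices, each from eq 1 at 5 μM inhibitor or at the indicated concentration for each enzyme.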

| Compound | Apparent selectivity (HSV-1/human inhibition index ratio) |
| --- | --- |
| C/C(=N\N=C(/S)N/N=C(\S)Nc1ccncc1)c1ccccn1 | 3.8 |
| COc1ccc(Cl)cc1/N=C(\S)N/N=C(\S)N/N=C(\C)c1ccccn1 | 66 |
| C/C(=N\N=C(/S)N/N=C(\S)NC12CC3CC(CC(C3)C1)C2)c1ccccn1 | 24 |
| C/C(=N\N=C(/S)N/N=C(\S)NCCCN1CCOCC1)c1ccccn1 | 24 |

The remaining lines, values ahead:

| Apparent selectivity (HSV-1/human inhibition index ratio) | Compound |
| --- | --- |
| 4.5 | C/C(=N\N=C(/S)NNC(=S)NC(=O)c1ccccc1)c1ccccn1 |
| 4.6 | C/C(=N\N=C(/S)N/N=C(\S)Nc1ccccc1C)c1ccccn1 |
| 15 | C/C(=N\N=C(/S)N/N=C(\S)Nc1cccnc1)c1ccccn1 |
| 23 | C/C(=N\N=C(/S)N/N=C(\S)Nc1cccc(C)c1)c1ccccn1 |

system: Human alphaherpesvirus 1; test: Inactivation of HSV-1 ribonucleotide reductase by the compound (5 uM) at rate constant K inact.; format: functional; details: not given
Method in brief: (§2)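 Partially purified HSV-1 ribonucleotide reductase, assayed by reduction of purified [14C]CDP in 200 mM Hepes Na+ pH 7.7, 10 mM dithiothreitol, 2 μM CDP (500 Ci/mol, 3–4 × Km), with and without 5 μM inhibitor unless otherwise indicated. First-order kinact (per hour) and v0 of decelerating product time courses come from iterative nonlinear least squares. kinact is the net increase over the uninhibited control, and % inhibition refers to v0.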

| Compound | kinact [h⁻¹] |
| --- | --- |
| C/C(=N\N=C(/S)NNC(=S)NC(=O)c1ccccc1)c1ccccn1 | 15 |
| C/C(=N\N=C(/S)N/N=C(\S)Nc1ccncc1)c1ccccn1 | 16 |
| COc1ccc(Cl)cc1/N=C(\S)N/N=C(\S)N/N=C(\C)c1ccccn1 | 41 |
| C/C(=N\N=C(/S)N/N=C(\S)Nc1ccccc1C)c1ccccn1 | 10 |
| C/C(=N\N=C(/S)N/N=C(\S)Nc1cccnc1)c1ccccn1 | 9 |
| C/C(=N\N=C(/S)N/N=C(\S)NC12CC3CC(CC(C3)C1)C2)c1ccccn1 | 14 |
| C/C(=N\N=C(/S)N/N=C(\S)Nc1cccc(C)c1)c1ccccn1 | 19 |
| C/C(=N\N=C(/S)N/N=C(\S)NCCCN1CCOCC1)c1ccccn1 | 6.1 |

molecular target: T1, Ribonucleoside-diphosphate reductase RR1 (Homo sapiens); test: Inhibition of human ribonucleotide reductase by the compound (5 uM); format: protein-complex assay; details: not given; method in brief: as §1

| Compound | inhibition [%] |
| --- | --- |
| C/C(=N\N=C(/S)N/N=C(\S)Nc1ccncc1)c1ccccn1 | 83 |
| COc1ccc(Cl)cc1/N=C(\S)N/N=C(\S)N/N=C(\C)c1ccccn1 | 9 |
| C/C(=N\N=C(/S)N/N=C(\S)NC12CC3CC(CC(C3)C1)C2)c1ccccn1 | 53 |
| C/C(=N\N=C(/S)N/N=C(\S)NCCCN1CCOCC1)c1ccccn1 | 23 |

Now from value to molecule:

| inhibition [%] | Compound |
| --- | --- |
| 54 | C/C(=N\N=C(/S)NNC(=S)NC(=O)c1ccccc1)c1ccccn1 |
| 51 | C/C(=N\N=C(/S)N/N=C(\S)Nc1ccccc1C)c1ccccn1 |
| 43 | C/C(=N\N=C(/S)N/N=C(\S)Nc1cccnc1)c1ccccn1 |
| 54 | C/C(=N\N=C(/S)N/N=C(\S)Nc1cccc(C)c1)c1ccccn1 |

molecular target: T1, Ribonucleoside-diphosphate reductase RR1 (Homo sapiens); test: Inhibitory index against human ribonucleotide reductase calculated as, [1+k inact/f+0.01] where f = 1-% inhibition/100).; format: protein-complex assay; details: not given
Method in brief: (§3)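 Index per eq 1 combines kinact and percent inhibition of initial velocity from reductase reactions ±5 μM inhibitor (unless otherwise indicated). 0.99 is subtracted from the calculated ratio, so a non-inhibiting, non-inactivating compound scores zero. HSV-1 and human enzymes were assayed under their respective conditions.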

| Compound | Inhibitory index |
| --- | --- |
| C/C(=N\N=C(/S)N/N=C(\S)Nc1ccncc1)c1ccccn1 | 4.6 |
| COc1ccc(Cl)cc1/N=C(\S)N/N=C(\S)N/N=C(\C)c1ccccn1 | 1.2 |
| C/C(=N\N=C(/S)N/N=C(\S)NC12CC3CC(CC(C3)C1)C2)c1ccccn1 | 1.1 |
| C/C(=N\N=C(/S)N/N=C(\S)NCCCN1CCOCC1)c1ccccn1 | 0.29 |

Second part, the molecule after the results:

| Inhibitory index | Compound |
| --- | --- |
| 5.4 | C/C(=N\N=C(/S)NNC(=S)NC(=O)c1ccccc1)c1ccccn1 |
| 3 | C/C(=N\N=C(/S)N/N=C(\S)Nc1ccccc1C)c1ccccn1 |
| 0.73 | C/C(=N\N=C(/S)N/N=C(\S)Nc1cccnc1)c1ccccn1 |
| 1.1 | C/C(=N\N=C(/S)N/N=C(\S)Nc1cccc(C)c1)c1ccccn1 |

system: Human alphaherpesvirus 1; test: Inhibition of HSV-1 ribonucleotide reductase by the compound (5 uM); format: functional; details: not given; method in brief: as §2

| Compound | Inhibition [%] |
| --- | --- |
| C/C(=N\N=C(/S)NNC(=S)NC(=O)c1ccccc1)c1ccccn1 | 38 |
| C/C(=N\N=C(/S)N/N=C(\S)Nc1ccncc1)c1ccccn1 | 8 |
| COc1ccc(Cl)cc1/N=C(\S)N/N=C(\S)N/N=C(\C)c1ccccn1 | 48 |
| C/C(=N\N=C(/S)N/N=C(\S)Nc1ccccc1C)c1ccccn1 | 27 |
| C/C(=N\N=C(/S)N/N=C(\S)Nc1cccnc1)c1ccccn1 | 18 |
| C/C(=N\N=C(/S)N/N=C(\S)NC12CC3CC(CC(C3)C1)C2)c1ccccn1 | 47 |
| C/C(=N\N=C(/S)N/N=C(\S)Nc1cccc(C)c1)c1ccccn1 | 28 |
| C/C(=N\N=C(/S)N/N=C(\S)NCCCN1CCOCC1)c1ccccn1 | 12 |

system: Human alphaherpesvirus 1; test: Inhibitory index against HSV-1 ribonucleotide reductase calculated as, [1+k inact/f+0.01] where f = 1-% inhibition/100).; format: functional; details: not given; method in brief: as §3

| Compound | Inhibitory index |
| --- | --- |
| C/C(=N\N=C(/S)NNC(=S)NC(=O)c1ccccc1)c1ccccn1 | 24 |
| C/C(=N\N=C(/S)N/N=C(\S)Nc1ccncc1)c1ccccn1 | 17 |
| COc1ccc(Cl)cc1/N=C(\S)N/N=C(\S)N/N=C(\C)c1ccccn1 | 78 |
| C/C(=N\N=C(/S)N/N=C(\S)Nc1ccccc1C)c1ccccn1 | 14 |
| C/C(=N\N=C(/S)N/N=C(\S)Nc1cccnc1)c1ccccn1 | 11 |
| C/C(=N\N=C(/S)N/N=C(\S)NC12CC3CC(CC(C3)C1)C2)c1ccccn1 | 27 |
| C/C(=N\N=C(/S)N/N=C(\S)Nc1cccc(C)c1)c1ccccn1 | 26 |
| C/C(=N\N=C(/S)N/N=C(\S)NCCCN1CCOCC1)c1ccccn1 | 7 |

From ChEMBL document CHEMBL1126084, “2-Acetylpyridine thiocarbonohydrazones. Potent inactivators of herpes simplex virus ribonucleotide reductase” (J Med Chem, 1992)
